In data set [1] the test system is Mycobacterium tuberculosis. Briefly: Antitubercular activity against Mycobacterium tuberculosis H37Rv ATCC 27294 assessed as reduction in microbial growth under GAST/Fe medium after 1 week by two fold serial dilution method. The format is functional. Particulars: H37Rv ATCC 27294, 168 h, time 1 weeks. The gist of the method:
(§1)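 M. tuberculosis H37Rv grown to OD650nm 0.2-0.3 and diluted 1000-fold; about 1× 10^4 bacteria per well. Compounds taken from DMSO stocks and 2-fold serially diluted, in duplicate. Incubated 37 °C for 1 week, read by inverted mirror. MIC = lowest concentration giving complete growth inhibition. Isoniazid positive control, DMSO negative control. Media: GAST/Fe pH 6.6 or 7H9/glucose/casitone/Tyloxapol.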

Data set [2] deals with Mycobacterium tuberculosis. Nature of the data set: Antitubercular activity against Mycobacterium tuberculosis H37Rv ATCC 27294 assessed as reduction in microbial growth under 7H9/glucose medium after 1 week by two fold serial dilution method. The format is functional. Particulars: H37Rv ATCC 27294, 168 h, time 1 weeks. The procedure, abridged:
as §1

Data set [3] is described as follows: Cytotoxicity against human MRC5 cells assessed as reduction in cell viability after 24 hrs by NRU assay. The format is cell-based.
The test system of data set [4] is Mycobacterium tuberculosis. Nature of the data set: Inhibition of wild-type Mycobacterium tuberculosis thymidylate kinase expressed in Escherichia coli BLi5 competent cells at 0.2 mM using dTMP as substrate by lactate dehydrogenase, pyruvate kinase and nucleoside diphosphate kinase coupled spectrophotometric method. The gist of the method:
(§2)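 Purified MtbTMPK in a coupled spectrophotometric assay. Substrates fixed at dTMP 0.05 mM and ATP 0.5 mM. Compounds in DMSO, serially diluted; IC50 calculated, or no inhibition recorded at 0.2 mM.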

Data set [5] in a line: Inhibition of wild-type Mycobacterium tuberculosis thymidylate kinase expressed in Escherichia coli BLi5 competent cells using dTMP as substrate by lactate dehydrogenase, pyruvate kinase and nucleoside diphosphate kinase coupled spectrophotometric method. The procedure, abridged:
as §2

Data set [6] can be described thus: Selectivity index, ratio of CC50 for human MRC5 cells to ratio of MIC99 for antitubercular activity against Mycobacterium tuberculosis H37Rv ATCC 27294 assessed as reduction in microbial growth under GAST/Fe medium. Particulars: read-out: Selectivity Index. The format is toxicity.
Data set [7] can be described thus: Selectivity index, ratio of CC50 for human MRC5 cells to ratio of MIC99 for antitubercular activity against Mycobacterium tuberculosis H37Rv ATCC 27294 assessed as reduction in microbial growth under 7H9/glucose medium. The format is toxicity. The settings on record: read-out: Selectivity Index.

Consider 35 molecules from ChEMBL document CHEMBL4706502, “Synthesis and structure activity relationships of cyanopyridone based anti-tuberculosis agents” (Eur J Med Chem, 2020).

Active and inactive are the calls of the source. The calls are words filed in the database; no cut-off is given here.

By MIC99 is commonly meant an inhibitory concentration at the 99% level, which refers to growth in some studies and to a panel of isolates in others. As usually defined, the CC50 is the concentration at which the toxic effect on the cells reaches its halfway point. As to `COc1ccc(Oc2ccc(-c3c[nH]c(=O)c(C#N)c3[S+](C)[O-])cc2)cc1` (centres undefined), the values for the MIC99 in data set [1] and in data set [2] were 9.4 µM and 19 µM, respectively. Besides, in data set [3], the CC50 at 24 h came out at 23 µM.
Turning to `Cc1ccc(Oc2ccc(-c3c[nH]c(=O)c(C#N)c3[S+](C)[O-])cc2)cc1` (centres undefined), the MIC99 is 4.7 µM in data set [1] and 9.4 µM in data set [2]. In data set [3], the cytotoxic concentration (CC50) at 24 h came to 28 µM.
Take `C[S+]([O-])c1c(-c2ccccc2Oc2ccccc2)c[nH]c(=O)c1C#N` (centres undefined): the MIC99 stood at 9.4 µM in data set [1] and 50 µM in data set [2]. Further, the CC50 at 24 h in data set [3] worked out at 30 µM. Besides, the inhibition entry in data set [4] is “inactive”.
As to `COc1ccc(Oc2cccc(-c3c[nH]c(=O)c(C#N)c3[S+](C)[O-])c2)cc1` (centres undefined), the MIC99 in data set [1] was 6.25 µM; in data set [2], 25 µM. The CC50 at 24 h in data set [3] came out at 30 µM.
With `CS(=O)(=O)c1c(-c2cccc(Cl)c2)c[nH]c(=O)c1C#N`, the MIC99 in data set [1] and in data set [2] was > 50 µM each time. Further, the CC50 at 24 h in data set [3] is > 64 µM.
Usually IC50 stands for the concentration at which inhibition is half-maximal. In the case of `CSc1c(-c2ccccc2)c[nH]c(=O)c1C#N`, the MIC99 is ≥ 100 µM in data set [1] and 100 µM in data set [2]. The IC50 in data set [5] was 206 µM. Moreover, the CC50 at 24 h in data set [3] worked out at 64 µM.
As for `C[S+]([O-])c1c(-c2ccc(Br)cc2)c[nH]c(=O)c1C#N` (centres undefined), the MIC99 in data set [1] was 19 µM; in data set [2] it was 12.5 µM. Besides, the 50% cytotoxic concentration (CC50) at 24 h in data set [3] is > 64 µM.
With `C[S+]([O-])c1c(-c2cccc(OCc3ccccc3)c2)c[nH]c(=O)c1C#N` (centres undefined), the figures for the MIC99 in data set [1] and in data set [2] were 6.25 µM and 19 µM, respectively. Moreover, the half-maximal cytotoxic concentration (CC50) at 24 h in data set [3] was determined as 25 µM.
With `COc1ccc(-c2c[nH]c(=O)c(C#N)c2[S+](C)[O-])cc1` (centres undefined), the MIC99 in data set [1] and in data set [2] was > 100 µM throughout. Further, the CC50 at 24 h in data set [3] is > 64 µM.
Regarding `C[S+]([O-])c1cc(-c2cccc(Br)c2)[nH]c(=O)c1C#N` (centres undefined), the MIC99 in data set [1] and in data set [2] was 19 µM throughout. This molecule yielded a concentration for half-maximal inhibition (IC50) in data set [5] of 28 µM.
For the molecule `C[S+]([O-])c1c(-c2ccc(Cl)c(Cl)c2)c[nH]c(=O)c1C#N` (centres undefined), the MIC99 in data set [1] turned out to be 12.5 µM; in data set [2], 19 µM. For the same molecule, the half-maximal cytotoxic concentration (CC50) at 24 h in data set [3] is > 64 µM.
For the molecule `C[S+]([O-])c1c(-c2cccc(OCc3ccc(Cl)cc3)c2)c[nH]c(=O)c1C#N` (centres undefined), the MIC99 in data set [1] and in data set [2] was 9.4 µM in each case. Further, in data set [3], the CC50 at 24 h is 31 µM.
Turning to `C[S+]([O-])c1c(-c2cccc(Oc3ccccc3)c2)c[nH]c(=O)c1C#N` (centres undefined), the MIC99 in data set [2] stood at 37 µM. In data set [3], the CC50 at 24 h amounted to 32 µM. Further, the inhibition entry in data set [4] was “inactive”.
For `C[S+]([O-])c1c(-c2ccc(Oc3ccc(Cl)c(Cl)c3)cc2)c[nH]c(=O)c1C#N` (centres undefined), the MIC99 turned out to be 19 µM in data set [1] and 9.4 µM in data set [2]. The CC50 at 24 h in data set [3] is 28 µM.
As for `C[S+]([O-])c1c(-c2cccc(OCc3cccc(Cl)c3)c2)c[nH]c(=O)c1C#N` (centres undefined), the MIC99 in data set [1] and in data set [2] was 9.4 µM each time. Besides, in data set [3], the 50% cytotoxic concentration (CC50) at 24 h was > 64 µM.
For `C[S+]([O-])c1c(-c2ccccc2Cl)c[nH]c(=O)c1C#N` (centres undefined), the MIC99 in data set [1] was 37 µM; in data set [2], 12.5 µM. Besides, in data set [3], the CC50 at 24 h was > 64 µM.
Take `C[S+]([O-])c1c(-c2ccc(Oc3ccccc3)cc2)c[nH]c(=O)c1C#N` (centres undefined): the results for the MIC99 in data set [1] and in data set [2] were 3.13 µM and 25 µM, respectively. Besides, the CC50 at 24 h in data set [3] was > 64 µM. Besides, the inhibition result in data set [4] was “inactive”.
`CS(=O)(=O)c1c(-c2ccc(C(F)(F)F)cc2)c[nH]c(=O)c1C#N`: the MIC99 in data set [1] and in data set [2] was > 50 µM throughout. In addition, the CC50 at 24 h in data set [3] is > 64 µM.
Take `C[S+]([O-])c1c(-c2ccc(C(F)(F)F)cc2)c[nH]c(=O)c1C#N` (centres undefined): the MIC99 turned out to be 19 µM in data set [1] and 37 µM in data set [2]. In data set [3], the cytotoxic concentration (CC50) at 24 h was > 64 µM.
Take `C[S+]([O-])c1c(-c2ccccc2)c[nH]c(=O)c1C#N` (centres undefined): the MIC99 turned out to be 37 µM in data set [1] and 25 µM in data set [2]. Further, in data set [3], the half-maximal cytotoxic concentration (CC50) at 24 h is > 64 µM. Further, the inhibition entry in data set [4] was “inactive”.
In the case of `C[S+]([O-])c1c(-c2ccc(Oc3ccc(Cl)cc3)cc2)c[nH]c(=O)c1C#N` (centres undefined), the MIC99 in data set [1] and in data set [2] was 9.4 µM throughout. Further, the 50% cytotoxic concentration (CC50) at 24 h in data set [3] worked out at 25 µM.
Turning to `C[S+]([O-])c1c(-c2cccc(OCc3ccccc3Cl)c2)c[nH]c(=O)c1C#N` (centres undefined), the MIC99 in data set [1] is 4.7 µM; in data set [2], 9.4 µM. Further, the CC50 at 24 h in data set [3] came to 25 µM.
With `C[S+]([O-])c1c(-c2ccc(Cl)cc2)c[nH]c(=O)c1C#N` (centres undefined), the figures for the MIC99 in data set [1] and in data set [2] were 25 µM and 19 µM, respectively. The cytotoxic concentration (CC50) at 24 h in data set [3] was > 64 µM.
With `Cc1ccc(Oc2cccc(-c3c[nH]c(=O)c(C#N)c3[S+](C)[O-])c2)cc1` (centres undefined), the MIC99 in data set [1] was determined as 6.25 µM; in data set [2], 25 µM. In addition, the CC50 at 24 h in data set [3] turned out to be 30 µM.
On to `C[S+]([O-])c1c(-c2cccc(OCc3ccc(Cl)c(Cl)c3)c2)c[nH]c(=O)c1C#N` (centres undefined), for which the MIC99 in data set [1] and in data set [2] was 9.4 µM throughout. Besides, the CC50 at 24 h in data set [3] is > 64 µM.
As to `C[S+]([O-])c1c(-c2cccc(Cl)c2)c[nH]c(=O)c1C#N` (centres undefined), the MIC99 in data set [1] was found to be 37 µM; in data set [2], 19 µM. In addition, the CC50 at 24 h in data set [3] is > 64 µM.
Turning to `CS(=O)(=O)c1c(-c2ccc(Cl)c(Cl)c2)c[nH]c(=O)c1C(N)=O`, the MIC99 in data set [1] is 19 µM. The CC50 at 24 h in data set [3] is > 64 µM.
With `C[S+]([O-])c1c(-c2cccc(Oc3ccc(Cl)c(Cl)c3)c2)c[nH]c(=O)c1C#N` (centres undefined), the figures for the MIC99 in data set [1] and in data set [2] were 19 µM and 12.5 µM, respectively. Moreover, the CC50 at 24 h in data set [3] was determined as 8 µM.
As for `C[S+]([O-])c1c(-c2ccc(-c3ccccc3)cc2)c[nH]c(=O)c1C#N` (centres undefined), the selectivity ratio in data set [6] is 27.8; in data set [7], 50. In addition, the MIC99 is 2.3 µM in data set [1] and 1.2 µM in data set [2]. Also, the CC50 at 24 h in data set [3] is > 64 µM.
For `NNC(=O)c1ccncc1` [ISONIAZID], the results for the MIC99 in data set [1] and in data set [2] were 0.2 µM and 0.15 µM, respectively.
Turning to `C[S+]([O-])c1c(-c2ccc(OCc3ccccc3)cc2)c[nH]c(=O)c1C#N` (centres undefined), the MIC99 in data set [1] amounted to 4.7 µM; in data set [2], 9.4 µM. The CC50 at 24 h in data set [3] worked out at 25 µM.
Consider `C[S+]([O-])c1c(-c2cccc(Oc3ccc(Cl)cc3)c2)c[nH]c(=O)c1C#N` (centres undefined), for which the MIC99 in data set [1] was 9.5 µM; in data set [2] it was 12.5 µM. For the same molecule, the CC50 at 24 h in data set [3] came out at 24 µM.
Taken in the same sequence, the figures for `CS(=O)(=O)c1c(-c2ccccc2Cl)c[nH]c(=O)c1C#N` were > 50 µM, 37 µM and > 64 µM.
In the case of `C[S+]([O-])c1c(-c2ccc(Cl)c(Cl)c2)c[nH]c(=O)c1C(N)=O` (centres undefined), the MIC99 in data set [1] is ≥ 50 µM; in data set [2] it was 50 µM. Moreover, the 50% cytotoxic concentration (CC50) at 24 h in data set [3] turned out to be 16 µM.
For the molecule `C[S+]([O-])c1c(-c2cccc(OCc3ccccc3[N+](=O)[O-])c2)c[nH]c(=O)c1C#N` (centres undefined), the MIC99 in data set [1] is 19 µM; in data set [2], 37 µM. The 50% cytotoxic concentration (CC50) at 24 h in data set [3] worked out at 64 µM.
